Reference: article PMC8245904 (Acta Pharmaceutica Sinica. B, 2021)
Like-named read-outs stand apart in the source and are kept apart here.

Experiments:
[1] = cited from earlier work
[2] = blood-to-lumen jejunal 51Cr-EDTA clearance; assay type: in vivo; conditions: hypotonic perfusate (100 mOsm) with lidocaine, rat SPIP, test vs control period
Method in brief: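 Male Wistar Han rats (299–395 g) anaesthetised with inactin (180 mg/kg i.p., 5% w/v), body temperature held at 37.5 ± 0.5 °C, arterial pressure monitored. The proximal jejunal segment (about 10 cm) was single-pass perfused at 0.2 mL/min at 37 °C. A 30-min PBS stabilisation reached steady plasma 51Cr-EDTA. Then came 60 min of isotonic pH 7.4 control buffer holding both peptides, followed by 75 min of hypotonic (100 mOsm) perfusate with lidocaine 1 mg/mL. Clearance was computed as blood-to-lumen 51Cr-EDTA transport per 100 g wet jejunal tissue, expressed as the ratio of mean test-period (60 min) to mean control-period (45 min) values. n = 6 rats.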

[3] = Pefabloc SC at 0.3 mg/mL, in rat; cited from earlier work
[4] = cited from earlier work; for basal permeability: recent rat SPIP study with transcellular PEs; for effect of transcellular PEs on jejunal permeability: sodium dodecyl sulfate (SDS) and caprate, rat SPIP in vivo
[5] = dissociation constant; cited from earlier work
[6] = n-octanol-water coefficient; ref 22 (enalaprilat), ref 23 (hexarelin); cited from earlier work
[7] = ref 22 (enalaprilat), ref 23 (hexarelin); cited from earlier work
[8] = compatibility/stability of study drugs in perfusion solution; assay type: physicochemical; conditions: solution pH 6.5, 37 °C; for concentration in perfusion solution, after: after 4 h; for concentration in perfusion solution, before: before 4 h
[9] = rat single-pass intestinal perfusion; assay type: in vivo; conditions: with EDTA at 1 mg/mL or the two hypotonic (100 mOsm) perfusion solutions with or without lidocaine; rat SPIP, n = 6

Molecule | basal permeability [4] | effect of transcellular PEs on jejunal permeability [4] | LogP [6] | HBA (hydrogen bond acceptor) [7] | HBD (hydrogen bond donor) [7] | concentration in perfusion solution, after [8] [µM] | concentration in perfusion solution, before [8] [µM] | further results
semaglutide | – | – | – | – | – | – | – | terminal half-life in plasma [1]: ~1 week; bioavailability of the given oral dose ([1]; with SNAC): 0.4%–1.0
O=C([O-])CN(CCN(CC(=O)[O-])CC(=O)[O-])CC(=O)[O-].[51Cr+3] [51Cr-EDTA, ^51chromium-labeled EDTA] | – | – | – | – | – | – | – | increase in CLCr-EDTA (permeability) [2]: 15 fold
Cl.NCCc1ccc(S(=O)(=O)F)cc1 [Pefabloc SC] | – | – | – | – | – | – | – | inhibition of the intestinal degradation of hexarelin [3]: completely inhibits
C[C@H](N[C@@H](CCc1ccccc1)C(=O)O)C(=O)N1CCC[C@H]1C(=O)O [Enalaprilat] | 0.013 ± 0.009 × 10^−4 cm/s | substantially increased | −0.13 | 6 | 3 | 84.8 | 83.9 | pKa (footnote a, Acid) [5]: 7.84; pKa (footnote b, Base) [5]: 3.17
Hexarelin | 0.0019 ± 0.0013 × 10^−4 cm/s | unaffected | 0.73 | 9 | 11 | 33.9 | 29.9 | PSA (polar surface area) [7]: 300; Peff ratio (baseline vs. test) [9]: no increase
desmopressin | – | – | – | – | – | – | – | bioavailability of the given oral dose [1]: 0.1%
